The IC50 is the concentration that gives 50% inhibition.

Series [1] in a line: Therapeutic index, ratio of IC50 for human BJ cells to IC50 for human G361 cells. The format is toxicity. The note with it: BJ cells versus G361 cells, read-out: Ratio IC50. Put shortly:
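Therapeutic index is IC50 in normal BJ fibroblasts divided by IC50 in G-361 melanoma cells. Both IC50 values come from the 72 h cytotoxicity test, with cells grown in DMEM with 10% FBS, 2 mM L-glutamine and antibiotics at 37 °C, 5% CO2.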

Series [2] has as its system G-361. The series can be described thus: Cell cycle arrest in human G361 cells assessed as increase in accumulation at G0/G1 phase at 0.5 to 25 uM after 24 hrs by propidium iodide staining-based flow cytometry. The format is functional. Put shortly:
(§1)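 G-361 melanoma cells grown in DMEM with 10% FBS, 2 mM L-glutamine and penicillin-streptomycin at 37 °C, 5% CO2. Cells were seeded and left 24 h, then treated with 0.5, 2.5, 12.5 or 25 µM for 24 h. Trypsinized cells were fixed and stained with 0.1% Triton X-100, 0.2 mg/mL RNase A and 10 µg/mL propidium iodide in PBS. DNA content was read by flow cytometry and phases quantified from histograms; three repeats.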
A general note: In flow cytometry, cells or beads pass a laser one at a time.

Another series concerns HeLa. The series can be described thus: Cytotoxicity against human HeLa cells after 72 hrs by calcein-AM dye based fluorescence assay. In kind it is functional, cell-based. An outline of the steps: (§2)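 Cells from ATCC, grown in DMEM with 10% fetal bovine serum, 2 mM L-glutamine and 1% penicillin-streptomycin at 37 °C, 5% CO2, humidified, and passaged by trypsinization two or three times weekly. Compound exposure lasted 72 h and the read-out was IC50 (µM).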

Series [3] has as its system G-361. The series can be described thus: Cytotoxicity against human G361 cells after 72 hrs by calcein-AM dye based fluorescence assay. The format is functional, cell-based. The note with it: G-361, 72 h. An outline of the steps: as §2
Series [4] has as its system G-361. The experiment in a line: Induction of apoptosis in human G361 cells assessed as downregulation of total Rb expression at 12.5 to 25 uM after 24 hrs by Western blot analysis. In kind it is functional, cell-based. An outline of the steps: (§3)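 G-361 cells seeded in 100-mm dishes at 1.5 × 10⁶ cells/mL and stabilized 24 h, then treated 24 h with 0.5–25 µM; DMSO vehicle controls. Lysed in RIPA buffer pH 7.4 and protein measured by Bradford. Run on 10% or 12% SDS-PAGE, blotted to nitrocellulose, probed overnight with primary antibodies, then HRP secondary and chemiluminescence. β-actin loading control, compared with untreated cells; three repeats.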

Series [5] has as its system G-361. The series can be described thus: Induction of apoptosis in human G361 cells assessed as effect on Bcl2 expression level at 0.5 to 25 uM after 24 hrs by Western blot analysis. In kind it is functional, cell-based. An outline of the steps: as §3
(Immunoblotting shows a protein as a band on a membrane.)

In series [6] the test system is G-361. The series can be described thus: Induction of apoptosis in human G361 cells assessed as effect on Mcl1 expression level at 0.5 to 25 uM after 24 hrs by Western blot analysis. In kind it is functional, cell-based. An outline of the steps:
as §3

Series [7] relates to G-361. The experiment in a line: Induction of apoptosis in human G361 cells assessed as effect on p53 protein expression level at 0.5 to 25 uM after 24 hrs by Western blot analysis. The format is functional, cell-based. An outline of the steps: as §3
The subject of series [8] is G-361. The series can be described thus: Cell cycle arrest in human G361 cells assessed as reduction in accumulation at G2/M phase at 0.5 to 25 uM after 24 hrs by propidium iodide staining-based flow cytometry. The format is functional. An outline of the steps:
as §1

The target of series [9] is Mitogen-activated protein kinase; ERK1/ERK2 (Homo sapiens) (UniProt P27361+P28482). The experiment in a line: Inhibition of ERK1/2 phosphorylation at Thr202/Tyr204 in human G361 cells at 12.5 to 25 uM after 24 hrs by Western blotting analysis relative to control. In kind it is cell-based. Put shortly: as §3
Mitogen-activated protein kinase; ERK1/ERK2 (Homo sapiens), sequence (P27361 whole entry, looked up): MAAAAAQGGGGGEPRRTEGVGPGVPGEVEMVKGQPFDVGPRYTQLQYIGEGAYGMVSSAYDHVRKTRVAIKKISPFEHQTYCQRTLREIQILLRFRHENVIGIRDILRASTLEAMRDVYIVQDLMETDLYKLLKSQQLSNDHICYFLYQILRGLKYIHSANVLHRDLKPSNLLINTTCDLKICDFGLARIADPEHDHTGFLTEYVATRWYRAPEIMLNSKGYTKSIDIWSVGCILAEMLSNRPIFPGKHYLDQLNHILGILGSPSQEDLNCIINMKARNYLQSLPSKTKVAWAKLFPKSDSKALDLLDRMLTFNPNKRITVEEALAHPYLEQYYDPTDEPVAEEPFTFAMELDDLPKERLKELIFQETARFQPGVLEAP
Mitogen-activated protein kinase; ERK1/ERK2 (Homo sapiens), sequence (P28482 whole entry, looked up): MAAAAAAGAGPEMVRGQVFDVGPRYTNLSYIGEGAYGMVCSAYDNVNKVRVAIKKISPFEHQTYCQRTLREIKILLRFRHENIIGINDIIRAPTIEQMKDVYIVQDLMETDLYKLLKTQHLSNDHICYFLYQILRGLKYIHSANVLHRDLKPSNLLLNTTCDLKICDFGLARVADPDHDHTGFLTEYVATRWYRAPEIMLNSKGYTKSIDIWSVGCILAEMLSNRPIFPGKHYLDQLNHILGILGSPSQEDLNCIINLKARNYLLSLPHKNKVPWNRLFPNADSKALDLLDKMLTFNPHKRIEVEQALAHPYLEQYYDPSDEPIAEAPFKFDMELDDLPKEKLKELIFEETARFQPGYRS
Series [10] deals with G-361. The experiment in a line: Induction of apoptosis in human G361 cells assessed as increase in caspase-3/7 activity using Ac-DEVD-AMC as substrate at 25 uM after 24 hrs by fluorescence assay relative to control. In kind it is functional. An outline of the steps: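 Treated G-361 cells (0.5–25 µM, 24 h) were extracted on ice in CHAPS/HEPES buffer pH 7.4 with protease inhibitors, and lysates equalized by Bradford protein. Incubated 1 h with Ac-DEVD-AMC in PIPES/DTT buffer pH 7.3; Ac-DEVD-CHO lysates served as negative control. Fluorescence read at 346/442 nm and expressed as fold over untreated control. Three experiments in triplicate; one-way ANOVA.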

In series [11] the test system is G-361. The series can be described thus: Cell cycle arrest in human G361 cells assessed as increase in accumulation at sub-G1 phase at 0.5 to 25 uM after 24 hrs by propidium iodide staining-based flow cytometry. In kind it is functional. An outline of the steps:
as §1

The next series deals with MCF7. The series can be described thus: Cytotoxicity against human MCF7 cells after 72 hrs by calcein-AM dye based fluorescence assay. In kind it is functional, cell-based. The note with it: MCF7, 72 h. An outline of the steps: as §2
Series [12] deals with G-361. The series can be described thus: Induction of apoptosis in human G361 cells assessed as increase in cleaved caspase-7 expression at 0.5 to 25 uM after 24 hrs by Western blot analysis. In kind it is functional, cell-based. Put shortly:
as §3

The subject of a further series is BJ. The series can be described thus: Cytotoxicity against human BJ cells after 72 hrs by calcein-AM dye based fluorescence assay. The format is cell-based. Put shortly:
as §2

Series [13] relates to G-361. The series can be described thus: Effect on total p44/42 level in human G361 cells at 0.5 to 25 uM after 24 hrs by Western blot analysis. The note with it: g-361, 24 h. In kind it is cell-based. An outline of the steps:
as §3

In series [14] the test system is G-361. The series can be described thus: Induction of apoptosis in human G361 cells assessed as downregulation of phosphorylated Rb expression at 12.5 to 25 uM after 24 hrs by Western blot analysis. In kind it is functional, cell-based. An outline of the steps:
as §3

For series [15], the system named is G-361. The experiment in a line: Induction of apoptosis in human G361 cells assessed as increase in cleaved PARP expression at 0.5 to 25 uM after 24 hrs by Western blot analysis. In kind it is functional, cell-based. An outline of the steps: as §3
Another series has as its system CCRF-CEM. The series can be described thus: Cytotoxicity against human CEM cells after 72 hrs by calcein-AM dye based fluorescence assay. The format is functional, cell-based. Put shortly: as §2

Calls of active or inactive are those of the source. No cut-off for these calls is given here. A value given as a limit tells only on which side of the number the result lay.

With `C=C(C)[C@@H]1CC[C@]2(C(=O)O)CC[C@]3(C)[C@H](CC[C@@H]4[C@@]5(C)CC[C@H](OC(=O)CCC(=O)NCc6ccccn6)C(C)(C)[C@@H]5CC[C@]43C)[C@@H]12`, the selectivity ratio in series [1] is 19.3. Besides, the outcome with G-361 [2], in the series with G-361 [4], with G-361 [8], in the series with G-361 [11], in the series with G-361 [12] and with G-361 [14] was Active. In addition, in the series on G-361 [15], the outcome was Active. Also, the 50% inhibitory concentration (IC50) in the series on HeLa was 2.3 µM; in the series on G-361 [3], 2.4 µM; in the series on MCF7, 2.2 µM; in the series on BJ, 46.2 µM; in the series on CCRF-CEM it was 6.9 µM. For the same compound, the result in the series on G-361 [5], in the series with G-361 [6] and with G-361 [7] was inactive. Besides, in series [9], the inhibition result is “Active”. Moreover, the “fold change (FC)” value in the series with G-361 [10] was “<=18”. Also, the Activity entry in the series on G-361 [13] is “Non-Toxic”.
With `C=C(C)[C@@H]1CC[C@]2(C(=O)NCc3ccncc3)CC[C@]3(C)[C@H](CC[C@@H]4[C@@]5(C)CC[C@H](O)C(C)(C)[C@@H]5CC[C@]43C)[C@@H]12`, the selectivity ratio in series [1] was found to be 1. Besides, the IC50 in the series on HeLa is 14.8 µM; in the series on G-361 [3] it was 11.6 µM; with MCF7, 21.1 µM; in the series on BJ, 11.2 µM; in the series on CCRF-CEM, 18.6 µM.
For `C=C(C)[C@@H]1CC[C@]2(C(=O)NCc3ccccn3)CC[C@]3(C)[C@H](CC[C@@H]4[C@@]5(C)CC[C@H](O)C(C)(C)[C@@H]5CC[C@]43C)[C@@H]12`, in [1], the selectivity ratio came out at 1. In addition, the half-inhibitory concentration (IC50) with HeLa was 14.7 µM; with G-361 [3] it was 16.4 µM; in the series with MCF7, 27 µM; in the series with BJ it was 15.8 µM; in the series with CCRF-CEM it was 18.6 µM.
As for `C=C(C)[C@@H]1CC[C@]2(C(=O)O)CC[C@]3(C)[C@H](CC[C@@H]4[C@@]5(C)CC[C@H](OC(=O)CCC(=O)NCc6cccnc6)C(C)(C)[C@@H]5CC[C@]43C)[C@@H]12`, the selectivity ratio in series [1] is 100. Also, the outcome in the series with G-361 [2], in the series on G-361 [4], with G-361 [8], in the series on G-361 [11], with G-361 [12] and with G-361 [14] was Active. Moreover, the outcome with G-361 [15] was Active. Also, the half-inhibitory concentration (IC50) is 2.4 µM with HeLa; 0.5 µM with G-361 [3]; 1.4 µM in the series on MCF7; 50 µM with BJ; 6.5 µM in the series on CCRF-CEM. In addition, the outcome in the series with G-361 [5], in the series with G-361 [6] and in the series on G-361 [7] was inactive. Further, the inhibition result in series [9] was “Active”. In addition, the “fold change (FC)” value in the series with G-361 [10] is on record as 12. Further, the Activity entry in the series on G-361 [13] is “Non-Toxic”.
As to `C=C(C)[C@@H]1CC[C@]2(C(=O)NCc3cccnc3)CC[C@]3(C)[C@H](CC[C@@H]4[C@@]5(C)CC[C@H](O)C(C)(C)[C@@H]5CC[C@]43C)[C@@H]12`, the selectivity ratio in series [1] was found to be 1. In addition, the IC50 was 23.6 µM in the series on HeLa; 18.1 µM with G-361 [3]; 38.7 µM with MCF7; 17.5 µM with BJ; 25.3 µM in the series on CCRF-CEM.
Turning to `C=C(C)[C@@H]1CC[C@]2(C(=O)O)CC[C@]3(C)[C@H](CC[C@@H]4[C@@]5(C)CC[C@H](OC(=O)CCC(=O)NCc6ccncc6)C(C)(C)[C@@H]5CC[C@]43C)[C@@H]12`, the result in the series on G-361 [2], in the series on G-361 [8], in the series on G-361 [10] and with G-361 [11] was inactive. Further, the IC50 in the series with HeLa was 40.9 µM; in the series on G-361 [3] it was 32.1 µM; in the series on MCF7 it was > 50 µM; in the series on BJ it was > 50 µM; in the series with CCRF-CEM, 22.6 µM.

The record behind these values is ChEMBL document CHEMBL4251637, “Picolyl amides of betulinic acid as antitumor agents causing tumor cell apoptosis” (Eur J Med Chem, 2018).
